Results as given in ChEMBL document CHEMBL3872225, “Synthesis, binding assays, cytotoxic activity and docking studies of benzimidazole and benzothiophene derivatives with selective affinity for the CB2 cannabinoid receptor” (Eur J Med Chem, 2016).

Legend:
[1] = molecular target: Cannabinoid receptor 1 (Homo sapiens, UniProt P21554); assay: Displacement of [3H]CP-55940 from human recombinant CB1 receptor expressed in HEK293 cell membranes incubated for 1.5 hrs
How it was run: (§1)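 Membranes from HEK-293 cells overexpressing human CB1 or CB2 incubated with increasing compound concentrations and 0.5 nM [3H]CP-55,940 at 30 °C for 1.5 h. […] Selectivity index is Ki CB1/Ki CB2.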

[2] = molecular target: Cannabinoid receptor 1 (CB1) (Homo sapiens, UniProt P21554); assay: Displacement of [3H]CP-55940 from human recombinant CB1 receptor expressed in HEK293 cell membranes at 1 uM incubated for 1.5 hrs relative to control; conditions: probe [3H]CP-55940
How it was run: (§2)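 Single-point screen on HEK-293 membranes overexpressing human CB1 or CB2. […] Compounds displacing more than 50% at 1 μM went on to full curves.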

[3] = molecular target: T1, Cannabinoid receptor 2 (Homo sapiens, UniProt P34972); assay: Displacement of [3H]CP-55940 from human recombinant CB2 receptor expressed in HEK293 cell membranes at 1 uM incubated for 1.5 hrs relative to control; how it was run: as §2
[4] = molecular target: T1, Cannabinoid receptor 2; assay: Displacement of [3H]CP-55940 from human recombinant CB2 receptor expressed in HEK293 cell membranes incubated for 1.5 hrs; how it was run: as §1
[5] = species on record: Homo sapiens; assay: Selectivity index, ratio of Ki for displacement of [3H]CP-55940 from human recombinant CB1 receptor to Ki for displacement of [3H]CP-55940 from human recombinant CB2 receptor; how it was run: as §1
[6] = Cytotoxicity against human HeLa cells assessed as reduction in cell viability measured after 72 hrs by MTT assay; type: functional, cell-based
How it was run: (§3)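 Cells kept in RPMI 1640 with 5% FBS, penicillin/streptomycin, 37 °C, 5% CO2. Seeded at 10,000 cells/well, then exposed to compounds at 0.001–10 μM in 5% FBS-RPMI for 72 h at 37 °C. MTT added for 4 h, formazan dissolved overnight in 10% SDS/0.1 mM HCl, absorbance read at 570 nm. […] Etoposide as positive control.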

[7] = Cytotoxicity against resistant human HCT116 cells assessed as reduction in cell viability measured after 72 hrs by MTT assay; type: functional, cell-based; conditions: HCT-116, 72 h; how it was run: as §3
[8] = Cytotoxicity against African green monkey Vero cells assessed as reduction in cell viability measured after 72 hrs by MTT assay; type: toxicity, cell-based; conditions: Chlorocebus sabaeus (African green monkey); how it was run: as §3
[9] = Cytotoxicity against human HL60 cells assessed as reduction in cell viability measured after 72 hrs by MTT assay; type: functional, cell-based; conditions: HL-60, 72 h; how it was run: as §3
[10] = Cytotoxicity against human H1975-1 cells assessed as reduction in cell viability measured after 72 hrs by MTT assay; type: functional, cell-based; how it was run: as §3

T1 sequence (P34972 whole entry): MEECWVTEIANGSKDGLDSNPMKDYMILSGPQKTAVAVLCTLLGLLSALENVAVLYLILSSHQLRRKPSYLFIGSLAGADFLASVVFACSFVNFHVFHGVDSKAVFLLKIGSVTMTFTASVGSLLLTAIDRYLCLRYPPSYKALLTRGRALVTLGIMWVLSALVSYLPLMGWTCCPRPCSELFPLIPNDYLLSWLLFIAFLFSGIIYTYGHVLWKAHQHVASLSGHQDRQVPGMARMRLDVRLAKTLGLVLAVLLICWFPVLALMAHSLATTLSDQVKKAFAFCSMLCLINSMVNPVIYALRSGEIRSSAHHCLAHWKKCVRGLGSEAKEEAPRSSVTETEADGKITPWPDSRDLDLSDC
Chain of Cannabinoid receptor 1 (P21554 whole entry): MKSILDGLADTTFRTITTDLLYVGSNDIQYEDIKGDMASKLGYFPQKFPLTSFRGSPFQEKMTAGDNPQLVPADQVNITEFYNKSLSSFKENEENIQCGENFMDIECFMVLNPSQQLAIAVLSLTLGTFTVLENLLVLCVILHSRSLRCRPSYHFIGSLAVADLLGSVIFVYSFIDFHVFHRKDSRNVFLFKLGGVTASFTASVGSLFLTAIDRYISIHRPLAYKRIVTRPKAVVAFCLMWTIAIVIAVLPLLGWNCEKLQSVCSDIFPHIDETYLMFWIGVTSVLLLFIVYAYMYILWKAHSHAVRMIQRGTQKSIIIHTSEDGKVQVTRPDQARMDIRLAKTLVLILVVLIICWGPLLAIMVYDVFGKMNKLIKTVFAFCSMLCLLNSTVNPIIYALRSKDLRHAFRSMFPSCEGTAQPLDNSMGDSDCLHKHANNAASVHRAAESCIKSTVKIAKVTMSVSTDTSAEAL
Chain of Cannabinoid receptor 1 (CB1) (P21554 whole entry): as above

Structure (SMILES)	IC50 [1]	Ki [1]	inhibition at 1.5 h, 1 µM [2]	inhibition [3]	IC50 [4]	Ki [4]	Ratio Ki [5]	IC50 [6]	IC50 [7]	IC50 at 72 h [8]	IC50 [9]	IC50 [10]
CCCCc1nc2ccccc2n1C(=O)c1cccc2ccccc12	9700 nM	5900 nM	> 50%	> 50%	1700 nM	400 nM	14.7	> 10000 nM	560 nM	4100 nM	105 nM	> 10000 nM
COc1ccc(C(=O)c2c(-c3ccc(OC)cc3)sc3ccccc23)cc1	1100 nM	700 nM	> 50%	> 50%	400 nM	100 nM	7	> 10000 nM	> 10000 nM	> 10000 nM	76 nM	> 10000 nM
CCCc1nc2ccccc2n1C(=O)c1ccc(OC)cc1	> 10000 nM	> 10000 nM	> 50%	> 50%	7600 nM	1900 nM	> 5.26	> 10000 nM	120 nM	300 nM	102 nM	> 10000 nM
O=C(c1cc2ccccc2s1)c1cccc2ccccc12	4500 nM	2700 nM	> 50%	> 50%	4100 nM	1000 nM	2.7	> 10000 nM	> 10000 nM	> 10000 nM	51 nM	> 10000 nM
COc1ccc(C(=O)n2c(C3CCCC3)nc3ccccc32)cc1	> 10000 nM	> 10000 nM	> 50%	> 50%	2200 nM	500 nM	> 20	> 10000 nM	> 10000 nM	> 10000 nM	76 nM	> 10000 nM
COc1ccc(C(=O)n2c(C(C)C)nc3ccccc32)cc1	> 10000 nM	> 10000 nM	> 50%	> 50%	3200 nM	800 nM	> 12.5	> 10000 nM	190 nM	> 10000 nM	630 nM	> 10000 nM
O=C(c1cccc2ccccc12)n1c(C2CCCCC2)nc2ccccc21	4900 nM	2900 nM	> 50%	> 50%	1700 nM	400 nM	7.25	> 10000 nM	3020 nM	> 10000 nM	220 nM	> 10000 nM
CCCCCc1sc2ccccc2c1C(=O)c1cccc2ccccc12	800 nM	500 nM	> 50%	> 50%	1300 nM	300 nM	1.7	> 10000 nM	> 10000 nM	> 10000 nM	170 nM	> 10000 nM
O=C(c1cccc2ccccc12)n1c(C2CCCC2)nc2ccccc21	> 10000 nM	> 10000 nM	> 50%	> 50%	2900 nM	700 nM	> 14	> 10000 nM	> 10000 nM	> 10000 nM	106 nM	> 10000 nM
COc1ccc(C(=O)n2c(C3CCC3)nc3ccccc32)cc1	> 10000 nM	> 10000 nM	> 50%	> 50%	3600 nM	900 nM	> 11	> 10000 nM	> 10000 nM	> 10000 nM	47 nM	> 10000 nM
CCCCc1nc2ccccc2n1C(=O)c1ccc(OC)cc1	> 10000 nM	> 10000 nM	> 50%	> 50%	6300 nM	1600 nM	> 6.25	> 10000 nM	> 10000 nM	170 nM	61 nM	> 10000 nM
CC(C)Cc1sc2ccccc2c1C(=O)c1cccc2ccccc12	1200 nM	700 nM	> 50%	> 50%	2000 nM	500 nM	1.4	> 10000 nM	> 10000 nM	> 10000 nM	72 nM	> 10000 nM
COc1ccc(C(=O)n2c(C3CCCCC3)nc3ccccc32)cc1	> 10000 nM	> 10000 nM	> 50%	> 50%	2800 nM	700 nM	> 14	> 10000 nM	> 10000 nM	1640 nM	85 nM	> 10000 nM
CCc1sc2ccccc2c1C(=O)c1ccc(OC)cc1	> 10000 nM	> 10000 nM	> 50%	> 50%	6600 nM	1600 nM	> 6.2	> 10000 nM	> 10000 nM	> 10000 nM	46 nM	> 10000 nM
COc1ccc(Cn2c(-c3ccc(OC)cc3)nc3ccccc32)cc1	> 10000 nM	> 10000 nM	> 50%	> 50%	2700 nM	700 nM	> 14	3060 nM	1750 nM	> 10000 nM	57 nM	> 10000 nM
O=C(c1cccc2ccccc12)c1csc2ccccc12	> 10000 nM	> 10000 nM	> 50%	> 50%	1100 nM	200 nM	> 50	> 10000 nM	> 10000 nM	> 10000 nM	58 nM	> 10000 nM
